Experiments:
HFF [1] = experiment: Antiviral activity was determined by the HCMV plaque assay using HFF cells; type: functional, cell-based; conditions: Homo sapiens
Summary of the method: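 HCMV Towne strain (plaque-purified isolate Po) on HFF monolayers grown in MEM with Earle's salts and 10% FBS. Inoculum held approximately 50 PFU. Compounds were dissolved in the overlay medium and plaques counted. IC50 came from linear regression of percent inhibition against log concentration. Ganciclovir was the positive control.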

L1210 [2] = experiment: The in vitro cytotoxicity against L1210 cells was evaluated; type: functional, cell-based; conditions: Mus musculus
Summary of the method: (§1)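 L1210 cells were grown in static suspension in Fischer's medium with 10% heat-inactivated horse serum. Cells were counted at 0, 48 and 96 h across a range of compound concentrations. Growth rate is the ratio of control to treated population-doubling time; the 48–96 h rate was used if growth slowed. IC50 is the concentration giving 50% of control growth rate; highest concentration tested was 100 μM.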

HFF [3] = experiment: Cytotoxicity in HFF cells was estimated by the visual scoring of cells not affected by virus infection in the plaque reduction assay.; conditions: Homo sapiens
KB [4] = experiment: Cytotoxicity in KB cells.; type: functional, cell-based; conditions: Homo sapiens
Summary of the method: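 KB cells grown in MEM with Hank's salts and 5% FBS. Growth was measured spectrophotometrically by crystal violet staining 2 days after drug treatment, in quadruplicate wells. IC50 was taken from linear regression of percent inhibition against log concentration. 2-Acetylpyridine thiosemicarbazone was the positive control.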

KB [5] = experiment: Antiviral activity was estimated by HSV-1 ELISA method.; type: functional, cell-based; conditions: Homo sapiens
Summary of the method: (§2)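 HSV-1 S-148 strain was assayed by enzyme immunoassay (ELISA) in quadruplicate wells. The reported value is the average IC50, taken from linear regression of percent inhibition against log drug concentration. Acyclovir served as the positive control, and sets were rejected if it deviated more than 1.5 standard deviations from its mean.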

KB [6] = experiment: Antiviral activity was estimated by HSV-1 ELISA method (data of single experiment); type: functional, cell-based; conditions: Homo sapiens; summary of the method: as §2
L1210 [7] = experiment: cytotoxicity in L1210 cell culture(cell proliferation inhibited by 50%); type: functional, cell-based; conditions: Mus musculus; summary of the method: as §1
L1210 [8] = experiment: Cytotoxicity in L1210 cell culture(cell proliferation inhibited by 50%); type: functional, cell-based; conditions: Mus musculus; summary of the method: as §1
KB [9] = experiment: Antiviral activity was estimated by HSV-1 ELISA method; type: functional, cell-based; conditions: Homo sapiens; summary of the method: as §2
HFF [10] = experiment: Antiviral activity was estimated by the HCMV yield reduction experiments.; type: functional; conditions: Homo sapiens
Summary of the method: (§3)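 HCMV Towne strain yield reduction assay. Results are given as IC90, derived by linear regression of percent inhibition against log drug concentration. Ganciclovir was the positive control.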

HFF [11] = experiment: Antiviral activity was estimated by the HCMV yield reduction experiments; type: functional; conditions: Homo sapiens; summary of the method: as §3

Row | SMILES | IC50 (HFF [1]) [µM] | IC50 (L1210 [2]) [µM] | IC50 (HFF [3]) [µM] | IC50 (KB [4]) [µM] | IC50 (KB [5]) [µM] | IC50 (KB [6]) [µM] | IC50 (L1210 [7]) [µM] | IC50 (L1210 [8]) [µM] | IC50 (KB [9]) [µM] | IC90 (HFF [10]) [µM] | IC90 (HFF [11]) [µM]
1 | Nc1nnc(O)c2c1ccn2C1CCC(CO)O1 (stereo unspecified) | > 100 | > 100 | > 100 | > 100 | > 100 | – | – | – | – | – | –
2 | Nc1nnc(O)c2c1ccn2COC(CO)CO | > 100 | – | > 100 | > 100 | – | > 100 | > 100 | – | – | – | –
3 | Nc1nnc(O)c2c1c(Br)cn2COC(CO)CO | > 100 | – | > 100 | > 100 | – | – | – | > 100 | > 100 | – | –
4 | Nc1nnc(O)c2c1ccn2[C@@H]1O[C@H](CO)[C@@H](O)[C@H]1O | – | – | > 100 | – | 90 | – | – | – | – | – | –
5 | Nc1n[nH]c(=O)c2c1c(Br)cn2[C@@H]1O[C@H](CO)[C@@H](O)[C@@H]1O | 2.7 | 18 | 32 | 15 | 20 | – | – | – | – | 6.3 | –
6 | Nc1nnc(O)c2c1ccn2[C@@H]1O[C@H](CO)[C@@H](O)[C@@H]1O | > 100 | 100 | > 100 | – | 90 | – | – | – | – | – | –
7 | Nc1n[nH]c(=O)c2c1c(Br)cn2[C@@H]1O[C@H](CO)[C@@H](O)[C@H]1O | 0.1 | – | – | – | 2 | – | – | – | – | 0.04 | –
8 | Nc1n[nH]c(=O)c2c1ccn2[C@H]1C[C@H](O)[C@@H](CO)O1 | > 100 | – | > 100 | > 100 | 128 | – | – | > 100 | – | – | –
9 | Nc1nnc(O)c2c1c(Br)cn2C1CCC(CO)O1 (stereo unspecified) | 12 | 38 | 32 | 10 | 27 | – | – | – | – | 10 | –
10 | Nc1nnc(O)c2c1c(I)cn2C1O[C@H](CO)[C@@H](O)[C@H]1O (stereo partly specified) | 0.4 | 0.02 | – | – | 4.5 | – | – | – | – | 0.02 | –
11 | Nc1nnc(O)c2c1c(Cl)cn2C1O[C@H](CO)[C@@H](O)[C@H]1O (stereo partly specified) | 0.2 | – | – | – | 6.8 | – | – | – | – | 0.7 | –
12 | Nc1nc2c(ncn2COC(CO)CO)c(=O)[nH]1 [GANCICLOVIR] | 7.7 | – | – | – | – | 3.5 | – | – | – | – | 1.8

Reference: ChEMBL document CHEMBL1129959, “Synthesis and antiproliferative and antiviral activity of carbohydrate-modified pyrrolo[2,3-d]pyridazin-7-one nucleosides” (J Med Chem, 1997)
